The source made the active and inactive calls. The calls are words filed in the database; no cut-off is given here.
Assays:
Quadruplex DNA [1] = experiment: Stabilization of G-quadruplex c-KIT1 5-FAM-GGGAGGGCGCTGGGAGGAGGG-TAMRA-3 (unknown origin) assessed as change in melting temperature at 1 uM incubated for 1 hr in dark condition by FRET-based melting assay; assay type: nucleic-acid assay
How it was run: (§1)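 FRET melting of dual-fluorophore-tagged oligonucleotides (200 nM) in 60 mM potassium cacodylate buffer, pH 7.4, with ligand at 1 μM; ΔTm taken against the ligand-free oligonucleotide Tm as control.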

Quadruplex DNA [2] = experiment: Stabilization of G-quadruplex c-MYC 5-FAM-TGGGGAGGGTGGGGAGGGTGGGGAAGG-TAMRA- 3 (unknown origin) assessed as change in melting temperature at 1 uM incubated for 1 hr in dark condition by FRET-based melting assay; assay type: nucleic-acid assay; how it was run: as §1
Quadruplex DNA [3] = experiment: Stabilization of G-quadruplex c-KIT2 5-FAM-GGGCGGGCGCGAGGGAGGGG-TAMRA-3 (unknown origin) assessed as change in melting temperature at 1 uM incubated for 1 hr in dark condition by FRET-based melting assay; assay type: nucleic-acid assay; how it was run: as §1
Quadruplex DNA [4] = experiment: Stabilization of G-quadruplex BCL2 5-FAM-AGGGGCGGGCGCGGGAGGAAGGGGGCGGGAGCGGGGCTG-TAMRA-3 (unknown origin) assessed as change in melting temperature at 1 uM incubated for 1 hr in dark condition by FRET-based melting assay; assay type: nucleic-acid assay; how it was run: as §1
Quadruplex DNA [5] = experiment: Stabilization of G-quadruplex VEGF 5-FAM-CGGGGCGGGCCGGGGGCGGGGT-TAMRA-3 (unknown origin) assessed as change in melting temperature at 1 uM incubated for 1 hr in dark condition by FRET-based melting assay; assay type: nucleic-acid assay; how it was run: as §1
Quadruplex DNA [6] = experiment: Stabilization of G-quadruplex h-TELO 5-FAM-TTGGGTTAGGGTTAGGGTTAGGGA-TAMRA-3 (unknown origin) assessed as change in melting temperature at 1 uM incubated for 1 hr in dark condition by FRET-based melting assay; assay type: nucleic-acid assay; how it was run: as §1
Quadruplex DNA [7] = experiment: Stabilization of calf thymus […] ds DNA 5-FAM-CAATCGGATCGAATTCGATCCGATTG-TAMRA-3 assessed as change in melting temperature at 1 uM incubated for 1 hr in dark condition by FRET-based melting assay; assay type: nucleic-acid assay; conditions: Bos taurus; how it was run: as §1
Quadruplex DNA [8] = experiment: Stabilization of fluorophore tagged G-quadruplex c-KIT1 (unknown origin) assessed as change in melting temperature in presence of 0 to 100 equiv calf thymus DNA at 1 uM incubated for 1 hr in dark condition by competitive FRET-based melting assay; assay type: nucleic-acid assay
How it was run: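 Competitive FRET melting with fluorophore-labeled c-KIT 1 G-quadruplex and 1 μM ligand. Unlabeled calf thymus DNA was added at 0, 1, 5, 10, 50 and 100 molar equivalents over the labeled DNA, and ΔTm was monitored.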

K562 [9] = experiment: Cytotoxicity against human c-KIT-positive K562 cells assessed as cell viability measured after 24 hrs by XTT formazan assay; assay type: functional, cell-based; conditions: K562, 24 h
MCF7 = experiment: Cytotoxicity against human MCF7 cells assessed as cell viability measured after 24 hrs by XTT formazan assay; assay type: functional, cell-based; conditions: MCF7, 24 h
[10] = Cytotoxicity against HEK293 cells assessed as cell viability measured after 24 hrs by XTT formazan assay; assay type: toxicity, cell-based; conditions: human
[11] = Induction of cell permeation in human c-KIT-positive K562 cell membrane assessed as fold increase in (G- quadruplex/antibody complex) BG4 foci at 5.5 uM measured after 24 hrs by immunofluorescence assay; assay type: functional
How it was run: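 K562 cells were treated with ligand (3 or 5.5 μM) and immunostained with G4-specific antibody BG4. Nuclear BG4 foci were counted by confocal microscopy and expressed relative to untreated cells.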

K562 [12] = experiment: Attenuation of proto-oncogene expression in human c-KIT-positive K562 cells assessed as reduction in c-KIT oncogene expression at 5.5 uM measured after 24 hrs by qRT-PCR analysis relative to control; assay type: functional
How it was run: (§2)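 K562 cells treated 24 h at two doses per ligand (3 and 6 μM, 5.5 and 11 μM; positive control 2 and 4 μM). c-KIT, c-MYC and BCL-2 mRNA measured by qRT-PCR and normalized to housekeeping gene 18s, relative to untreated control.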

K562 [13] = experiment: Attenuation of proto-oncogene expression in human c-KIT-positive K562 cells assessed as reduction in c-KIT oncogene expression at 11 uM measured after 24 hrs by qRT-PCR analysis relative to control; assay type: functional; how it was run: as §2
[14] = Effect on proto-oncogene expression in human c-KIT-positive K562 cells assessed as upregulation in c-MYC oncogene expression at 5.5 uM measured after 24 hrs by qRT-PCR analysis relative to control; assay type: functional; how it was run: as §2
[15] = Effect on proto-oncogene expression in human c-KIT-positive K562 cells assessed as upregulation in c-MYC oncogene expression at 11 uM measured after 24 hrs by qRT-PCR analysis relative to control; assay type: functional; how it was run: as §2
[16] = Effect on proto-oncogene expression in human c-KIT-positive K562 cells assessed as upregulation in BCL-2 oncogene expression at 5.5 uM measured after 24 hrs by qRT-PCR analysis relative to control; assay type: functional; how it was run: as §2
[17] = Effect on proto-oncogene expression in human c-KIT-positive K562 cells assessed as down regulation in BCL-2 oncogene expression at 11 uM measured after 24 hrs by qRT-PCR analysis relative to control; assay type: functional; how it was run: as §2
[18] = Reduction of c-KIT oncogene expression in human K562 cells transfected with c-KIT plasmid construct assessed as reduction in luciferase expression at 5.5 uM measured after 36 hrs by luciferase reporter assay; assay type: functional
How it was run: (§3)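 K562 cells were transfected with luciferase plasmids carrying the c-KIT, c-MYC or BCL-2 promoter G4. They were then treated with ligand (3 and 6 μM or 5.5 and 11 μM), and relative luciferase expression was measured.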

[19] = Reduction of c-KIT oncogene expression in human K562 cells transfected with c-KIT plasmid construct assessed as reduction in luciferase expression at 11 uM measured after 36 hrs by luciferase reporter assay; assay type: functional; how it was run: as §3
[20] = Reduction of c-MYC oncogene expression in human K562 cells transfected with c-MYC plasmid construct assessed as reduction in luciferase expression at 5.5 uM measured after 36 hrs by luciferase reporter assay; assay type: functional
How it was run: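 Promoter luciferase reporter: K562 cells transfected with a c-MYC promoter G4-containing luciferase-expressing plasmid, then ligand-treated at two doses each (3 and 6 μM, or 5.5 and 11 μM); read-out as relative luciferase expression, reported as percent reduction.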

[21] = Reduction of c-MYC oncogene expression in human K562 cells transfected with c-MYC plasmid construct assessed as reduction in luciferase expression at 11 uM measured after 36 hrs by luciferase reporter assay; assay type: functional; how it was run: as §3
[22] = Reduction of BCL-2 oncogene expression in human K562 cells transfected with BCL-2 plasmid construct assessed as reduction in luciferase expression at 5.5 uM measured after 36 hrs by luciferase reporter assay; assay type: functional; how it was run: as §3
[23] = Reduction of BCL-2 oncogene expression in human K562 cells transfected with BCL-2 plasmid construct assessed as reduction in luciferase expression at 11 uM measured after 36 hrs by luciferase reporter assay; assay type: functional; how it was run: as §3
[24] = Reduction of c-KIT protein expression in human K562 cells at 5.5 uM measured after 24 hrs by Western blotting analysis relative to control; assay type: functional
How it was run: (§4)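 K562 cells were treated with ligand (3 and 6 μM or 5.5 and 11 μM). c-KIT protein was measured by Western blot with GAPDH as the housekeeping reference, relative to control.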

[25] = Reduction of c-KIT protein expression in human K562 cells at 11 uM measured after 24 hrs by Western blotting analysis relative to control; assay type: functional; conditions: K562, read-out: INH; how it was run: as §4
K562 [26] = experiment: Induction of cell cycle arrest in human K562 cells assessed as accumulation at G0/G1 phase at 5.5 to 11 uM incubated for 24 hrs by propidium iodide based assay; assay type: functional; conditions: dose 5.5-11 µM
How it was run: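 K562 cells were treated with ligand (3 and 6 μM or 5.5 and 11 μM) and stained with propidium iodide. The fraction of cells in each cell-cycle phase was determined by flow cytometry.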

K562 [27] = experiment: Induction of apoptosis in human K562 cells assessed as apoptosis at 5.5 uM incubated for 24 hrs by FITC-Annexin V and PI analysis; assay type: functional
How it was run: (§5)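 K562 cells were treated with ligand (3 and 6 μM or 5.5 and 11 μM) and dual-stained with annexin V and PI. Early and late apoptotic populations were quantified by flow cytometry dot plot analysis.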

K562 [28] = experiment: Induction of apoptosis in human K562 cells assessed as apoptosis at 11 uM incubated for 24 hrs by FITC-Annexin V and PI analysis; assay type: functional; how it was run: as §5

With `CN(C)CCCNC(=O)c1ccc(-n2cc(-c3ccc4oc5ccccc5c4c3)nn2)cc1` the ΔTm (Quadruplex DNA [1]) was < 3 °C, the ΔTm (Quadruplex DNA [2]) was < 3 °C and the ΔTm (Quadruplex DNA [3]) was < 3 °C. The ΔTm (Quadruplex DNA [4]) was < 3 °C, the ΔTm (Quadruplex DNA [5]) was < 3 °C and the ΔTm (Quadruplex DNA [6]) was < 3 °C. For the same compound, the ΔTm (Quadruplex DNA [7]) was < 3 °C, the Activity (Quadruplex DNA [8]) was “Active” and the IC50 (K562 [9]) was 11.7 µM. For the same compound, the IC50 (MCF7) was ≥ 19 µM, the IC50 at 24 h [10] was ≥ 50 µM and the “fold change (FC)” value [11] was 1.8. The inhibition at 5.5 µM (K562 [12]) was > 1%, the inhibition at 11 µM (K562 [13]) was 3% and the Activity [14] was 23%. For the same compound, the Activity [15] was 31%, the Activity [16] was 8% and the Activity [17] was 5%. For the same compound, the inhibition at 5.5 µM [18] was 3.3%, the inhibition at 11 µM [19] was 7.6% and the inhibition at 5.5 µM [20] was 6.2%. For the same compound, the inhibition at 11 µM [21] was 10.1%, the inhibition at 5.5 µM [22] was 9.5% and the inhibition at 11 µM [23] was 14%. The inhibition at 5.5 µM [24] was 7.8%, the inhibition at 11 µM [25] was -15.8% and the Activity (K562 [26]) was “inactive”. The Activity (K562 [27]) was 1% and the Activity (K562 [28]) was 11%.

— ChEMBL document CHEMBL5344453, “Selective Recognition of c-KIT 1 G-Quadruplex by Structural Tuning of Heteroaromatic Scaffolds and Side Chains” (ACS Med Chem Lett, 2024)
